Measured values from ChEMBL document CHEMBL4334482, “Cysteine Residue Containing Merocytochalasans and 17,18-seco-Aspochalasins from Aspergillus micronesiensis” (J Nat Prod, 2019).
In brackets after ≈: the same amount, converted by molar mass. Activity calls are given as the source filed them. The rule behind the calls is not given here.

Tests used:
MCF7 = experiment: Cytotoxicity against human MCF7 cells assessed as reduction in cell viability by MTS assay; format: functional, cell-based
In short: (§1)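 In vitro cytotoxicity was tested on a panel of five human cancer lines (HL60, A549, Hep3B, MCF-7, SW480), following an earlier published method. Values are reported as IC50 in μM.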

Staphylococcus aureus [1] = experiment: Antibacterial activity against Staphylococcus aureus; format: functional
Candida albicans = experiment: Antifungal activity against Candida albicans assessed as reduction in fungal growth incubated for 48 hrs by two fold serial dilution method; format: functional
Hep 3B2 = experiment: Cytotoxicity against human Hep3B cells assessed as reduction in cell viability by MTS assay; format: functional, cell-based; in short: as §1
SW480 = experiment: Cytotoxicity against human SW480 cells assessed as reduction in cell viability by MTS assay; format: functional, cell-based; in short: as §1
HL-60 = experiment: Cytotoxicity against human HL60 cells assessed as reduction in cell viability by MTS assay; format: functional, cell-based; in short: as §1
A549 = experiment: Cytotoxicity against human A549 cells assessed as reduction in cell viability by MTS assay; format: functional, cell-based; in short: as §1
Staphylococcus aureus [2] = experiment: Antibacterial activity against methicillin-resistant Staphylococcus aureus; format: functional

SMILES | IC50 (MCF7) [µM] | MIC50 (Staphylococcus aureus [1]) [µg/mL] | MIC90 (Staphylococcus aureus [1]) [µg/mL] | MIC50 (Candida albicans) [µg/mL] | MIC90 (Candida albicans) [µg/mL] | IC50 (Hep 3B2) [µM] | IC50 (SW480) [µM] | IC50 (HL-60) [µM] | IC50 (A549) [µM] | MIC50 (Staphylococcus aureus [2]) [µg/mL] | MIC90 (Staphylococcus aureus [2]) [µg/mL] | Activity (MCF7) | Activity (Hep 3B2) | Activity (SW480) | Activity (HL-60) | Activity (A549)
COC(=O)[C@H](O)CS[C@@H]1CC(=O)[C@H](O)CC/C(C)=C/[C@H]2C=C(C)[C@@H](C)[C@H]3[C@H](CC(C)C)NC(=O)[C@]32C1=O | 17.1 | 14.5 (≈ 27.1 µM) | 27 (≈ 50.4 µM) | 94.7 (≈ 177 µM) | > 100 | 8.2 | 13.6 | 3 | 16.7 | 10.6 (≈ 19.8 µM) | 14.7 (≈ 27.4 µM) | – | – | – | – | –
COC(=O)CC/C(C)=C/[C@H]1C=C(C)[C@@H](C)[C@H]2[C@H](CC(C)C)NC(=O)[C@]21C(=O)CCC(=O)O | – | – | – | – | – | – | – | – | – | – | – | inactive | inactive | inactive | inactive | inactive
CC(=O)NCCS[C@@H]1CC(=O)[C@H](O)CC/C(C)=C/[C@H]2C=C(C)[C@@H](C)[C@H]3[C@H](CC(C)C)NC(=O)[C@]32C1=O | 16.1 | 40.8 (≈ 78.7 µM) | 58.5 (≈ 113 µM) | 43.3 (≈ 83.5 µM) | 89.9 (≈ 173 µM) | 19.9 | 10.1 | 9.3 | > 20 | 17.5 (≈ 33.7 µM) | 28.4 (≈ 54.8 µM) | – | – | – | – | –
COC(=O)CCC(=O)[C@@]12C(=O)N[C@@H](CC(C)C)[C@@H]1[C@H](C)C(C)=C[C@@H]2/C=C(\C)CCC(=O)O | – | – | – | – | – | – | – | – | – | – | – | inactive | inactive | inactive | inactive | inactive
